The values that follow come from ChEMBL document CHEMBL4513216, “Probing the Open Global Health Chemical Diversity Library for Multistage-Active Starting Points for Next-Generation Antimalarials” (ACS Infect Dis, 2020).

Structures are written as SMILES.

The nature of this series: Toxicity liver stage against HepG2, at 10uM. Format: cell-based. On the set-up: test concentration 10 uM, cell line HepG2-A16-CD81EGFP. The note with it: human, HepG2-A16-CD81EGFP cells; read-out: INHIBITION
Put shortly:
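Uninfected HepG2-A16-CD81EGFP cells, 3 × 10^3 per well, 1536-well, plated on prespotted compound at 10 μM final, parasite-free screening media added to match infected plates; puromycin 10 μM positive, DMSO 0.5% negative; run in parallel with 48 h PbLuc assay at 37 °C, 5% CO2; viability by CellTiter-Glo luminescence, normalized to controls.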
As to `O=C(CCCNC(=O)c1cnccn1)Nc1ncc[nH]1`, the cytotoxicity at 10 µM was -41.9%.
In the case of `CC(=O)Nc1ccc2c(c1)CN(C(=O)c1ccco1)CC2`, the cytotoxicity at 10 µM came to 6.17%.
Turning to `O=C(Cc1ccccc1Cl)NCCN1CCC(c2cccs2)CC1`, the cytotoxicity at 10 µM was 6.93%.
Consider `O=C(CN1C(=O)CCC1=O)NCc1nn(C2CCCC2)c2c1CCCC2`, for which the cytotoxicity at 10 µM was 1.97%.
For the compound `CCOc1cccc2c1OCC(=O)N(c1ccc3c(c1)OCCO3)C2`, the cytotoxicity at 10 µM is 13.1%.
To `O=c1[nH]nc2c(N3CCOCC3)nccn12` belongs 9.73%.
In the case of `Cc1ccc(C)c(Oc2cc(-n3nc(C)c(C#N)c3N)nc(C)n2)c1`, the cytotoxicity at 10 µM worked out at 69.5%.
Consider `CCS(=O)(=O)N1CCCc2ccc(NC(=O)Cc3ccc(F)cc3)cc21`, for which the cytotoxicity at 10 µM was found to be 18.6%.
Regarding `CS(=O)(=O)N1Cc2ccccc2C2(CCN(C(=O)c3ccno3)CC2)C1`, the cytotoxicity at 10 µM was 6.31%.
To `CCOc1ccc(S(=O)(=O)N(C)Cc2cnn(CC)c2)cc1` belongs 11.6%.
As to `Cc1cc2nc(CN(C)c3ccc(Cl)cc3)cc(=O)n2o1`, the cytotoxicity at 10 µM is -13%.
Regarding `Cc1nn(C)c2cn(C(C)C(=O)NCc3ccccn3)nc12` (stereo not drawn), the cytotoxicity at 10 µM was 11.1%.
Take `CCC(=O)N1CCCC(C(=O)c2cnn(-c3ccc(F)cc3)c2N)C1` (stereo not drawn): the cytotoxicity at 10 µM was 4.57%.
With `COc1cccc([C@H]2CN(C(=O)c3ccccc3)[C@@H]3CCCN[C@H]23)c1` the figure was -25.9%.
With `CCCn1nccc1-c1cc(C2CCN(S(C)(=O)=O)CC2)ccn1`, the cytotoxicity at 10 µM was -6.94%.
To `CCS(=O)(=O)N1CCCC(Cc2cnccn2)C1` (stereo not drawn) belongs -10.3%; to `CS(=O)(=O)N1Cc2ccccc2CC2(CCN(Cc3ccccc3)C2)C1` (stereo not drawn), 7.38%; to `CCC(C)(CC(=O)OC)NCc1cc(C)on1` (stereo not drawn), -1.88%.
Turning to `CCc1ccc(O)c(C(=O)N2CCN(CC(=O)N(CC)CC)CC2)c1`, the cytotoxicity at 10 µM is 4.49%.
`CCC(CC)NC(=O)c1cccnc1-n1cccn1`: the cytotoxicity at 10 µM was -13.9%.
For `O=C(Nc1cccnc1)NC1CCN(c2ccccc2OC(F)F)C1` (stereo not drawn), the cytotoxicity at 10 µM came out at 12.1%.
Turning to `N#Cc1ccc(CN2CCCN(CCCn3cncn3)CC2)cc1`, the cytotoxicity at 10 µM was -2.89%.
With `Cc1cnn(CC2CCCN2c2ncnc3sccc23)c1` (stereo not drawn), the cytotoxicity at 10 µM turned out to be 44.4%.
With `CCC(C)C(=O)Nc1ccc2oc(=O)n(CCN(C)C)c2c1` (stereo not drawn), the cytotoxicity at 10 µM is -14.8%.
With `CC(CNC(=O)c1ccc(F)cc1I)N1CCCC1` (stereo not drawn), the cytotoxicity at 10 µM is 1.28%.
For `O=C(CC1CN(Cc2ccccc2)CCO1)NCCN1CCOCC1` (stereo not drawn), the cytotoxicity at 10 µM came out at 6.67%.
For `Cc1cc(Cl)cc(C)c1CNC1CCN(CC(=O)N(C)C)CC1`, the cytotoxicity at 10 µM is -1.51%.
Consider `CC(=O)N1Cc2ccccc2CC1C(=O)Nc1cc(C)ccn1` (stereo not drawn), for which the cytotoxicity at 10 µM is -4.5%.
Turning to `Cc1cc(N)nc(SC2CCN(c3ccccc3F)C2=O)n1` (stereo not drawn), the cytotoxicity at 10 µM is -9.51%.
For `O=C(NC1(c2nccs2)CCCC1)c1[nH]nc(C2CC2)c1Cl`, the cytotoxicity at 10 µM was -24.6%.
Take `Cc1nc(CNC(=O)NC2CCN(c3cccc(Cl)c3)C2)no1` (stereo not drawn): the cytotoxicity at 10 µM came out at 0.636%.
With `CC(C)(C)OC(=O)N1CCCN1C(=O)c1cccc2cc[nH]c12`, the cytotoxicity at 10 µM worked out at 2.84%.
For `Cc1cc(CN(CCCO)c2ccccc2)on1`, the cytotoxicity at 10 µM was -4.91%.
`Cc1cc(C(=O)NS(=O)(=O)Cc2ccon2)c(C)n1C(C)C`: the cytotoxicity at 10 µM is -2.17%.
To `Cc1cc(C)c(CNc2nc3ccccc3cc2CO)c(=O)[nH]1` belongs 6.37%; to `COCC(C)NS(=O)(=O)c1ccc(Br)cn1` (stereo not drawn), -6.74%; to `CS(=O)(=O)Cc1nc(CN2CCc3ccccc3CC2)cs1`, -7.73%.
Take `CCOC1CCC2(CCN(C(=O)c3csnn3)CC2)c2ccccc21` (stereo not drawn): the cytotoxicity at 10 µM was -1.58%.
With `CC(=O)N1CCC(n2ccc(-c3cnc(NCC(C)C)nc3)n2)CC1`, the cytotoxicity at 10 µM is -9.13%.
Take `CSCC(=O)N(C)Cc1noc(-c2ccccc2)n1`: the cytotoxicity at 10 µM was -4.34%.
As to `c1cn(-c2ccc(N3CCC(NC4CC4)CC3)cc2)cn1`, the cytotoxicity at 10 µM is 5.16%.
Consider `c1ccc(-c2nnc(N3CCCC4(CCOC4)C3)s2)cc1` (stereo not drawn), for which the cytotoxicity at 10 µM is -2.37%.
As to `CNS(=O)(=O)c1ccc(CN2CCCN(Cc3ccncc3)CC2)cc1`, the cytotoxicity at 10 µM was found to be 7.06%.
To `Cc1nc(CN(C)Cc2nc(-c3sccc3C)oc2C)no1` belongs -0.205%; to `O=C1Nc2ccccc2NC12CCN(Cc1nnc(C3CC3)o1)CC2`, -7.03%.
Take `O=C1CC2(CCN(C(=O)c3cccc(Cl)c3)CC2)CN1`: the cytotoxicity at 10 µM is -3.02%.
On to `CCN(CC)C(=O)[C@@H]1C[C@H](N)CN1c1nnc(-c2ccccc2)s1`, for which the cytotoxicity at 10 µM was -51.7%.
As to `O=C(NCc1ccc2[nH]c(=O)[nH]c2c1)c1ccc(CN2CCCC2)o1`, the cytotoxicity at 10 µM was -0.987%.
In the case of `CC(C)N(CCO)C(=O)C1CCC(=O)N(CCc2cccc(F)c2)C1` (stereo not drawn), the cytotoxicity at 10 µM is -6.95%.
As to `c1ccc(NCCn2cc(C3CCCNC3)nn2)cc1` (stereo not drawn), the cytotoxicity at 10 µM is 5.44%.
As to `Cc1ncc2c(c1CNC(=O)C1(C)CCCO1)CCNC2` (stereo not drawn), the cytotoxicity at 10 µM was -45.6%.
Turning to `OCc1ccc(CN(CCCn2ccnc2)Cc2cccnc2)o1`, the cytotoxicity at 10 µM was -6.75%.
In the case of `CC(O)c1cn(CC2CCN(C(=O)c3cccc(N(C)C)c3)CC2)nn1` (stereo not drawn), the cytotoxicity at 10 µM was -0.412%.
On to `COc1ccccc1C1CNC(=O)c2nc(-c3nccn3C)[nH]c2C1` (stereo not drawn), for which the cytotoxicity at 10 µM worked out at 4.2%.
To `CCCN1CCC(CC(=O)N(C)CC(=O)c2ccc(O)cc2)CC1` belongs 1.73%; to `Nc1ccc(CC2COc3ccccc3C2)cn1` (stereo not drawn), 0.541%.
`CCOc1ccc(C(=O)CCC(=O)NCc2csc(N)n2)cc1C`: the cytotoxicity at 10 µM came to 7.34%.
For `CC(C)CN1CC2(CCN(C(=O)c3nc4ncccn4n3)CC2)CC1=O`, the cytotoxicity at 10 µM was 0.345%.
Turning to `CCC[C@H]1CN(c2nccc(OC)n2)C[C@@H]1NS(=O)(=O)N(C)C`, the cytotoxicity at 10 µM was -140%.
Turning to `Cc1ccccc1N1CCN(C(=O)CC(C)C)CC1`, the cytotoxicity at 10 µM was -1.26%.
With `NC(=O)C1CCN(C(=O)c2cc(S(=O)(=O)N3CCCCC3)cs2)CC1` the figure was -45.1%.
On to `CCn1nc(C)c(CCN2CC3(CCOC3)CCC2=O)c1C` (stereo not drawn), for which the cytotoxicity at 10 µM is -118%.
As to `CCNc1ncc(C(=O)NCCc2csc(-c3ncccn3)n2)cn1`, the cytotoxicity at 10 µM stood at 19.9%.
Take `CC1CN(C)CCN1C(=O)c1ccn(-c2ccc(F)cc2)n1` (stereo not drawn): the cytotoxicity at 10 µM was -5.3%.
For `CN(C)C(=O)C1CCN(Cc2csc(C(C)(C)C)n2)CC1`, the cytotoxicity at 10 µM was -23%.
Take `CC(Cn1cccn1)NCc1ccc(OCc2ccncc2)cc1` (stereo not drawn): the cytotoxicity at 10 µM was -29.9%.
With `CC(C)Oc1ccccc1NC(=O)N1CCC(n2cncn2)CC1` the figure was -3.67%; with `Cc1cc(NC(=O)CN2CCOC(Cn3nc(C)cc3C)C2)n(C)n1` (stereo not drawn), -7.91%; with `CC(NC(=O)NCCNc1ncccn1)c1cccs1` (stereo not drawn), -0.447%.
Regarding `NC(=O)c1cc(C2CCCN(C(=O)CCc3ccsc3)C2)n[nH]1` (stereo not drawn), the cytotoxicity at 10 µM is -5.79%.
For the compound `CC(C)CNC(=O)CN1C=Nc2ccccc2S1(=O)=O`, the cytotoxicity at 10 µM is -2.09%.
To `CC(C)c1nc(C2CCCN(C(=O)CCn3ccnc3)C2)no1` (stereo not drawn) belongs -10.8%; to `CC(C(=O)Nc1ccc(N2CCCC2)nc1)n1cncn1` (stereo not drawn), -6.19%; to `Cc1ccccc1-c1noc(CN2CCn3c(nnc3C3CC3)C2)n1`, -7.64%.
With `CN(Cc1ccccc1)CC(O)Cn1cnc2ccsc2c1=O` (stereo not drawn) the figure was -2.89%.
On to `O=C(Nc1cnn(CCN2CCOCC2)c1)c1ccccc1O`, for which the cytotoxicity at 10 µM is -3.38%.
As for `Cc1cc(NC(=O)CCN2CCCC2Cn2cncn2)no1` (stereo not drawn), the cytotoxicity at 10 µM amounted to 4.26%.
As for `CC(=O)N1CCN(C(=O)c2cnn(-c3ccccc3Cl)c2)CC1`, the cytotoxicity at 10 µM is -8.72%.
Take `Cc1cnn(CC2CCN(CC(O)COc3ccc(F)cc3)CC2)c1` (stereo not drawn): the cytotoxicity at 10 µM is -10.9%.
As for `Cc1c(C)n(CC(O)CN2CCOCC2)c2c(Cl)cccc12` (stereo not drawn), the cytotoxicity at 10 µM worked out at 0.829%.
With `COCC1CN(CC2CC2)Cc2nn(C)cc21` (stereo not drawn), the cytotoxicity at 10 µM was found to be 0.281%.
Turning to `Cn1cncc1C(=O)N1C[C@@H]2CCN(c3cnccn3)C[C@@H]2C1`, the cytotoxicity at 10 µM is -96.6%.
With `Cc1cc(C(=O)N2CCCC3(COCCN(CCN(C)C)C3)C2)no1` (stereo not drawn), the cytotoxicity at 10 µM was found to be 3.22%.
With `O=C(c1ccncc1F)N1Cc2nc(COCC3CC3)oc2C1`, the cytotoxicity at 10 µM was -99.9%.
To `Cn1cccc1C(=O)N1CC[C@H]2[C@H]1CCN2CC1CC1` belongs -3.86%.
For the compound `CCCN1CCc2c(C(=O)N(C)Cc3ccccn3)nn(C)c2C1`, the cytotoxicity at 10 µM was -1.92%.
`Cc1ccc2c(c1)C1(CCNCC1)CC2NCCO` (stereo not drawn): the cytotoxicity at 10 µM is -105%.
As for `CCC(=O)Nc1ccc2c(c1)C1(CCOCC1)CN2CCOC`, the cytotoxicity at 10 µM was -99%.
For `COCC1c2c(cnn2C)CCN1C(=O)c1cscn1` (stereo not drawn), the cytotoxicity at 10 µM was -101%.
For `Cc1ccc(N2CC[C@@H]3[C@@H]2CCN3C(=O)Cc2ccsc2)nn1`, the cytotoxicity at 10 µM was -93.9%.
On to `COc1c(CNCc2ccc(C(=O)N(C)C)cc2)c(C)nn1C`, for which the cytotoxicity at 10 µM was found to be 1.64%.
In the case of `COc1cc(N2CCC3(CCN(Cc4csc(C)n4)C3)CC2)ncn1`, the cytotoxicity at 10 µM is -118%.
On to `Cc1ccc(C(=O)N2CCC3(CC2)CC(N2CCOCC2)C3)cc1`, for which the cytotoxicity at 10 µM was determined as 1.93%.
Turning to `COc1ncccc1CNC1CCc2c(ccc(=O)n2CC2CC2)C1` (stereo not drawn), the cytotoxicity at 10 µM was -110%.
To `Cc1nc(COC[C@@H]2CC[C@H]3NCC[C@H]3O2)cs1` belongs -3.15%.
To `C1CC(N2C[C@@H]3COC[C@]3(COCC3CCOCC3)C2)C1` belongs -111%; to `CCC=C(C)C(=O)NCc1ccnc(OC2CCOCC2)c1`, 5.48%.
With `C=c1ccoc1=C1NN=C(CNC2CCCN(c3cccnn3)C2)O1` (stereo not drawn), the cytotoxicity at 10 µM was -9.48%.
